# According to ChEMBL document CHEMBL1155278, “3,4-Diaryl-isoxazoles and -imidazoles as potent dual inhibitors of p38alpha mitogen activated protein kinase and casein kinase 1delta” (J Med Chem, 2009):
# pIC50: −log10 of the molar value.
# Assays:
# [1] = biological target: T1, Serine/threonine-protein kinase 3 (Homo sapiens) (UniProt Q13188); test: Inhibition of MST2 assessed as residual activity at 0.1 uM by Cherenkov counting relative to control in presence of 20 uM ATP
# T1 sequence (whole entry): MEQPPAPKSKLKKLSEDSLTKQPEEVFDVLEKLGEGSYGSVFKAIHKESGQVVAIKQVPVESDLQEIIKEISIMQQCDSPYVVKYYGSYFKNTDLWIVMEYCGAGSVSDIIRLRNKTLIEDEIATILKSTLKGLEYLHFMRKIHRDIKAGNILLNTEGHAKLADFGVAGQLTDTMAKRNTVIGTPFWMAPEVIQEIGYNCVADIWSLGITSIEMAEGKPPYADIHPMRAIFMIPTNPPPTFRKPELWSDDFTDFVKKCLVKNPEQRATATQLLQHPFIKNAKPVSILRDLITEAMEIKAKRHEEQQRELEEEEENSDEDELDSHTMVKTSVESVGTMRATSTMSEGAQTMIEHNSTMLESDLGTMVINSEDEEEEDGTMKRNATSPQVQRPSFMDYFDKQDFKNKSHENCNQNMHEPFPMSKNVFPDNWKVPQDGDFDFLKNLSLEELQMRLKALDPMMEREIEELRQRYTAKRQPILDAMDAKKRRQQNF
# Method in brief: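 Single-concentration selectivity screen at 0.1 μM against a panel of 76 protein kinases. Each kinase was run at an ATP level approximating its Km for ATP. Output is mean residual activity as % of the control assay without compound, n = 3 ± SD.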
# [2] = biological target: Casein kinase I isoform delta (Homo sapiens, UniProt P48730); test: Inhibition of recombinant CK1delta kinase domain by Cherenkov counting
# Chain of Casein kinase I isoform delta (P48730 whole entry, the tested form may be a part, canonical isoform): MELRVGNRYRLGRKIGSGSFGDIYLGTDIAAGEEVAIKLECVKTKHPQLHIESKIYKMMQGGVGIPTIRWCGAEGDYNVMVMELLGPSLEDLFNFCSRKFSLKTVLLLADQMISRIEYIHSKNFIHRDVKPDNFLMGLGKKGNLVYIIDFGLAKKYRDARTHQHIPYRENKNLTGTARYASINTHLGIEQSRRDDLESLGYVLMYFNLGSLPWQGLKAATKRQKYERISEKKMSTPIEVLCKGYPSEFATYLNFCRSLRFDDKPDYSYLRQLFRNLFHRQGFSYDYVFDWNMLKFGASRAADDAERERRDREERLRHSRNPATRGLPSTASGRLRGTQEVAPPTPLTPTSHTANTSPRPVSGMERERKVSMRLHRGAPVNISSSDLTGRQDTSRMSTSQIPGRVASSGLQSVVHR
# [3] = biological target: Mitogen-activated protein kinase 1 (Homo sapiens) (UniProt P28482); test: Inhibition of ERK2 assessed as residual activity at 0.1 uM by Cherenkov counting relative to control
# Chain of Mitogen-activated protein kinase 1 (Homo sapiens) (P28482 whole entry): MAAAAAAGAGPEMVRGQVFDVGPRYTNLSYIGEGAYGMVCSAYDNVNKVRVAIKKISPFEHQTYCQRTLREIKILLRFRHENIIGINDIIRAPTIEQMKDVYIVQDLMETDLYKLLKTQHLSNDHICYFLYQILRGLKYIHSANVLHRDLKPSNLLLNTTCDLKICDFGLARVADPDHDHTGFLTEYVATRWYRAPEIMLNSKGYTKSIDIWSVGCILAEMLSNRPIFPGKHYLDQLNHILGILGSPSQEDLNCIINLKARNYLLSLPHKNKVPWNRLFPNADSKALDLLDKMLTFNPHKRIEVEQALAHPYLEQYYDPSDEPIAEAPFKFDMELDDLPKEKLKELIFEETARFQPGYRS
# Method in brief: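 Single-concentration screen at 0.1 µM across a panel of 76 protein kinases. Each kinase was run at an ATP concentration approximating its ATP Km. Results are % mean residual activity versus control assays without compound (n = 3 ± SD).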
# [4] = biological target: RAC-alpha serine/threonine-protein kinase (Homo sapiens) (UniProt P31749); test: Inhibition of PKBalpha assessed as residual activity at 0.1 uM by Cherenkov counting relative to control in presence of 5 uM ATP
# Chain of RAC-alpha serine/threonine-protein kinase (Homo sapiens) (P31749 whole entry): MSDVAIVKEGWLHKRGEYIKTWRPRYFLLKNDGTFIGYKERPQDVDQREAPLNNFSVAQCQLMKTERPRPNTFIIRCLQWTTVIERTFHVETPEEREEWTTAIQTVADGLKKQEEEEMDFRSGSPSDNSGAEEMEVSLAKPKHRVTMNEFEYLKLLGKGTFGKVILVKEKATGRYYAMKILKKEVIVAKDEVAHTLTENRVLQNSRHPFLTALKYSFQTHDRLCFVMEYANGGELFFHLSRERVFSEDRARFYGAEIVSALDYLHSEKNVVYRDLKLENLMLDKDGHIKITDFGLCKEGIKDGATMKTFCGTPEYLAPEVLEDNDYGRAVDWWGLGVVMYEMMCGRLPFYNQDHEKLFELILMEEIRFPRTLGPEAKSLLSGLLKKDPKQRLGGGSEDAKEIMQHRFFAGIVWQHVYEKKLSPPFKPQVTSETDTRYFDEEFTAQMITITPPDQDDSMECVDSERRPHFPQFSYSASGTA
# Method in brief: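 Single-concentration screen at 0.1 μM in a 76-kinase panel. ATP for each kinase was set near its Km for ATP. Residual activity is given as a percentage of control assays without compound, mean of n = 3 ± SD.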
# [5] = biological target: Insulin receptor-related protein (Homo sapiens) (UniProt P14616); test: Inhibition of IRR assessed as residual activity at 10 uM by Cherenkov counting relative to control in presence of 5 uM ATP
# Chain of Insulin receptor-related protein (Homo sapiens) (P14616 27-742 limits assumed): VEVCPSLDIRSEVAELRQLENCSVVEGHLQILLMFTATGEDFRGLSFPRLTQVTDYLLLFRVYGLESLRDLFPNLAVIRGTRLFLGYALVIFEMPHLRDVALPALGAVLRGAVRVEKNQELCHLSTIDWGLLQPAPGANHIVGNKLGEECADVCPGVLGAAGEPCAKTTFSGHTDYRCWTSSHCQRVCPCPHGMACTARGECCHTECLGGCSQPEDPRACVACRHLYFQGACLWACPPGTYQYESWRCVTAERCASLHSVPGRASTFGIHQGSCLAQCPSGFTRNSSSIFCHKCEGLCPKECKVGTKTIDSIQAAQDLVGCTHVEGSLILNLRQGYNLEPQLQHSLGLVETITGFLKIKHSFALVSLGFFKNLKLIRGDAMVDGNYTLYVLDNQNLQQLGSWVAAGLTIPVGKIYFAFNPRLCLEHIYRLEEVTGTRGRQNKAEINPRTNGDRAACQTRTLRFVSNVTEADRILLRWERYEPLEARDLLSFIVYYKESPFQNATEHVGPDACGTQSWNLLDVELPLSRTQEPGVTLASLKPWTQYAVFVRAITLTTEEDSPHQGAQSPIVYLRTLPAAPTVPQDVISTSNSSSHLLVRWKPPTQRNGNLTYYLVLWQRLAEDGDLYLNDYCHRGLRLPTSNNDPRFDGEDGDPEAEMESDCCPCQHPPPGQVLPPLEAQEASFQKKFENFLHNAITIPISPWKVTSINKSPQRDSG
# Chain of Insulin receptor-related protein (Homo sapiens) (P14616 747-1297 limits assumed): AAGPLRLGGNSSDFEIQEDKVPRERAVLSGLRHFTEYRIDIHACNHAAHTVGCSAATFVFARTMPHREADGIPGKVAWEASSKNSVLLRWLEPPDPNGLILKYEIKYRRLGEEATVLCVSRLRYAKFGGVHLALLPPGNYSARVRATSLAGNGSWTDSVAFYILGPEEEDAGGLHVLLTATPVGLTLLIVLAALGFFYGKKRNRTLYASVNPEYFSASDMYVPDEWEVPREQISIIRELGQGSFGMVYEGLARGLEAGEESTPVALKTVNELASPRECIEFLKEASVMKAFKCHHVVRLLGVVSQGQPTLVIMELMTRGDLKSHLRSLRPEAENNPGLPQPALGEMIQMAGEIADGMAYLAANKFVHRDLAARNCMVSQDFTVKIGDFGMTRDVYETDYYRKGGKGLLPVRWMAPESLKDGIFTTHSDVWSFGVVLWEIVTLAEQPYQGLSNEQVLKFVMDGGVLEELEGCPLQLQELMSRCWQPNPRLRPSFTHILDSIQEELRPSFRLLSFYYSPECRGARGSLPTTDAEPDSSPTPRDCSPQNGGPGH
# [6] = biological target: T2, MAP kinase-activated protein kinase 5 (Homo sapiens) (UniProt Q8IW41); test: Inhibition of PRAK assessed as residual activity at 10 uM by Cherenkov counting relative to control in presence of 20 uM ATP
# T2 sequence (whole entry): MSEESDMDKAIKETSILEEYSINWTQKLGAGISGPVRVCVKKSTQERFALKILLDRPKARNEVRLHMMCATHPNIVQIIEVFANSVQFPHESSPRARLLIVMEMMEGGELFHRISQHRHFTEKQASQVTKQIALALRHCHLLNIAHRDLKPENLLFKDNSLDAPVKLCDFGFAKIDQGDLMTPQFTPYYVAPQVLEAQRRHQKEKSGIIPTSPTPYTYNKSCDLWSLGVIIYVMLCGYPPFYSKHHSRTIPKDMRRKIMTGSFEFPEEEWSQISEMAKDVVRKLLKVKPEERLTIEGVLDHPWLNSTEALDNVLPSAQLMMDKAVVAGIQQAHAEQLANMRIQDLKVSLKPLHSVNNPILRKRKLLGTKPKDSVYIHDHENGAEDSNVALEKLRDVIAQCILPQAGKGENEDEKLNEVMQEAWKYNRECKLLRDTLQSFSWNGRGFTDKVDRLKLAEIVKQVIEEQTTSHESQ
# Method in brief: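 Single-concentration profiling at 10 μM in a 78-kinase panel. Kinase activity is expressed as a percentage of control assays run without compound.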
# [7] = biological target: Aurora kinase B (Homo sapiens) (UniProt Q96GD4); test: Inhibition of Aurora B assessed as residual activity at 10 uM by Cherenkov counting relative to control in presence of 20 uM ATP
# Chain of Aurora kinase B (Homo sapiens) (Q96GD4 whole entry): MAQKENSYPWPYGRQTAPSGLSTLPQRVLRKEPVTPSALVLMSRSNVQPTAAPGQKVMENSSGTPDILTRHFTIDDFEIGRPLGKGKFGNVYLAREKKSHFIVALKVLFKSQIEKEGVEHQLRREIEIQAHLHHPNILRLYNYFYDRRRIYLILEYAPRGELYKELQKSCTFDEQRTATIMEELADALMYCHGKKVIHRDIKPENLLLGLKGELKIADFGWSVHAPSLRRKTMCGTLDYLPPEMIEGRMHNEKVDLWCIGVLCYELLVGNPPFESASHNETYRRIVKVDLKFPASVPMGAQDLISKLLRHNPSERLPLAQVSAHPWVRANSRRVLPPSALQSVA
# Method in brief: (§1)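 Single-point profiling at 10 µM in a panel of 78 protein kinases. Kinase activity is expressed as a percentage relative to control assays without compound.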
# [8] = biological target: Ephrin type-A receptor 2 (Homo sapiens) (UniProt P29317); test: Inhibition of EPHA2 assessed as residual activity at 10 uM by Cherenkov counting relative to control in presence of 50 uM ATP; method in brief: as §1
# Chain of Ephrin type-A receptor 2 (Homo sapiens) (P29317 whole entry): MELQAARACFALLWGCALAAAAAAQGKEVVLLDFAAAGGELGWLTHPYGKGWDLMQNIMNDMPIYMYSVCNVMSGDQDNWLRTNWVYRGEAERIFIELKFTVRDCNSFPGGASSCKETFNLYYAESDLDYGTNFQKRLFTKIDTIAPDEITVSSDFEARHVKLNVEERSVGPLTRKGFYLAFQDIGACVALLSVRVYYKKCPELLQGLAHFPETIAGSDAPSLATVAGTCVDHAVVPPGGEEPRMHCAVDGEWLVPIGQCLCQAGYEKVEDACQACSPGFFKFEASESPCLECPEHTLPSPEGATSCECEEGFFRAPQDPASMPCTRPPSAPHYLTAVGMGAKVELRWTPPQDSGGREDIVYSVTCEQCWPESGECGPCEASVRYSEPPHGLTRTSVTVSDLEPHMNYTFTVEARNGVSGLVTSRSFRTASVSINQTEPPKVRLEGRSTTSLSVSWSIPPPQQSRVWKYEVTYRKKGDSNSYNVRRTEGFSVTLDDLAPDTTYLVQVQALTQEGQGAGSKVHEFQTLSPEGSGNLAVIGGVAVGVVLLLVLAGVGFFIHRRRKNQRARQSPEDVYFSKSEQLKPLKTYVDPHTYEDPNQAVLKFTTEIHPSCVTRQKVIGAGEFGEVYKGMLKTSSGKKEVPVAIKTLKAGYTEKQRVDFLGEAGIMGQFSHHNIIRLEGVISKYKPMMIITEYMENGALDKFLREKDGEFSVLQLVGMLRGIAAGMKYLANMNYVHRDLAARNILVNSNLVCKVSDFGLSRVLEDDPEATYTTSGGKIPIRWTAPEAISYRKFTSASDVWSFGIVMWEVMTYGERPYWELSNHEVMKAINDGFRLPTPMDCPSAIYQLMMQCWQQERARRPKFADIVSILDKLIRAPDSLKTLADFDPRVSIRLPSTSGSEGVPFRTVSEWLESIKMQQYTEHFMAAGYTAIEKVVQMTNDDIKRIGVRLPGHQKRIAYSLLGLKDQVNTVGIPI
# [9] = biological target: T3, Dual specificity tyrosine-phosphorylation-regulated kinase 2 (Homo sapiens) (UniProt Q92630); test: Inhibition of DYRK2 assessed as residual activity at 10 uM by Cherenkov counting relative to control in presence of 50 uM ATP; method in brief: as §1
# T3 sequence (whole entry): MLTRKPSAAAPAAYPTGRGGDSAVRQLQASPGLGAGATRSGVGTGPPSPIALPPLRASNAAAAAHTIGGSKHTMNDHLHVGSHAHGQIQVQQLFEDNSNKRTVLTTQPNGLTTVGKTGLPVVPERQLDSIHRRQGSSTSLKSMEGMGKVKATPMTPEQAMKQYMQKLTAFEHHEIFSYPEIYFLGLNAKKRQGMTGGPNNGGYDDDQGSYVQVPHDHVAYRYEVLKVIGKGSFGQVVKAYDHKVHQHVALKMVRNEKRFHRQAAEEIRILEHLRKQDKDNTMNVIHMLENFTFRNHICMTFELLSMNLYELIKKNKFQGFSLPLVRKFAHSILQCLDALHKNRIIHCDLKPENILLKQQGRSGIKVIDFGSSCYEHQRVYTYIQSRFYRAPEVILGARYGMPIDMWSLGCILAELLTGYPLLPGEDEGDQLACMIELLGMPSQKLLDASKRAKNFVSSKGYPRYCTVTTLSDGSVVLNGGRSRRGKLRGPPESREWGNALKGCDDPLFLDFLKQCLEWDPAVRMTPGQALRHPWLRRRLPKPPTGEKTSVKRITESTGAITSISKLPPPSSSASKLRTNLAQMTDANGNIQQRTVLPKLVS
# [10] = biological target: Serine/threonine-protein kinase PAK 5 (Homo sapiens) (UniProt Q9P286); test: Inhibition of PAK5 assessed as residual activity at 10 uM by Cherenkov counting relative to control in presence of 20 uM ATP
# Chain of Serine/threonine-protein kinase PAK 5 (Homo sapiens) (Q9P286 whole entry, looked up): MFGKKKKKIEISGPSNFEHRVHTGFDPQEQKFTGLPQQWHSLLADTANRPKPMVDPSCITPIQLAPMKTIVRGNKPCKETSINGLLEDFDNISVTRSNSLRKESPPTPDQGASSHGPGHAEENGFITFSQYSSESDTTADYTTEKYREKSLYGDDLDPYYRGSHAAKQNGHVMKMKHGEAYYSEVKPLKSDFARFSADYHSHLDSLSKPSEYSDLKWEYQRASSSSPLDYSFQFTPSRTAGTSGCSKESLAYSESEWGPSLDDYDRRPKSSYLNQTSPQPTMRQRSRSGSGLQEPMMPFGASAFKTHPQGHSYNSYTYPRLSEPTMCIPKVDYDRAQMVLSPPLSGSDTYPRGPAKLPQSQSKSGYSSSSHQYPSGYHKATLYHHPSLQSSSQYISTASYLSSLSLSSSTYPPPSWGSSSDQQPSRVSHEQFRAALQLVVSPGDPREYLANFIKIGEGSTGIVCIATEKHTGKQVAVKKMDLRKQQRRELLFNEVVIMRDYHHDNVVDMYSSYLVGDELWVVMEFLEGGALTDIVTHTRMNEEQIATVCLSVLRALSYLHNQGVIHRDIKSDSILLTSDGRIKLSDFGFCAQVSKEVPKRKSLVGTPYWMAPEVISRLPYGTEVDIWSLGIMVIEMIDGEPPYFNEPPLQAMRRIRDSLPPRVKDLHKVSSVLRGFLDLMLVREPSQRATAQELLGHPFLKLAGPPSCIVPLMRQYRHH
Activity [1],pIC50 [2],Activity [3],Activity [4],Activity [5],Activity [6],Activity [7],Activity [8],Activity [9],Activity [10],Compound
112%,8.30,93%,105%,,,,,,,COc1ccc(/C=C/C(=O)Nc2cc(-c3[nH]c([S+](C)[O-])nc3-c3ccc(F)cc3)ccn2)c(OC)c1 (stereo not given)
,,,,94%,98%,22%,81%,104%,94%,CC(C)c1noc(-c2ccc(F)cc2)c1-c1ccncc1
,,,,93%,88%,101%,79%,101%,98%,CC(C)c1onc(-c2ccc(F)cc2)c1-c1ccncc1
97%,8.40,91%,105%,,,,,,,COc1ccc(/C=C/C(=O)Nc2cc(-c3[nH]c(SC)nc3-c3ccc(F)cc3)ccn2)c(OC)c1
